Activity calls are given as the source filed them. The calls are words filed in the database; no cut-off is given here.
What was measured:
Rattus norvegicus [1] = assay: Hypotensive effect in anesthetized Wistar rat arterial pressure model assessed as decrease in heart rate at 0.1 mg/kg administered through femoral vein; assay type: functional, organism-based; design: dose 0.1 mg/kg
Summary of the method: (§1)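 Male Wistar rats (280–320 g) under sodium pentobarbital (45 mg/kg, ip), tracheotomised. Right carotid cannulated (PE50) to a pressure transducer recording systolic, diastolic and mean arterial pressure and heart rate. Cumulative iv doses via femoral vein every 5 min: test series 0.0001–10 mg/kg, reference drugs 0.0001–1.0 mg/kg, n = 5. Change measured from pre-dose basal; ED50 taken from a fitted dose–effect model.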

Rattus norvegicus [2] = assay: Hypotensive effect in anesthetized Wistar rat arterial pressure model assessed as decrease in heart rate at 10.0 mg/kg administered through femoral vein; assay type: functional, organism-based; design: dose 10 mg/kg; summary of the method: as §1
Rattus norvegicus [3] = assay: Antihypertensive effect in spontaneous hypertensive Wistar rat model assessed as maximum decrease in heart rate per min at 1.0 mg/kg, po after 120 mins; assay type: functional
Summary of the method: (§2)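 Conscious spontaneously hypertensive rats given a single oral dose of 1.0 mg/kg. Systolic and diastolic pressure and heart rate followed over 2.0 h. The largest fall from baseline and the time at which it occurred were recorded for each variable.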

Rattus norvegicus [4] = assay: Hypotensive effect in anesthetized Wistar rat arterial pressure model assessed as decrease in heart rate at 3.1 mg/kg administered through femoral vein; assay type: functional, organism-based; design: dose 3.1 mg/kg; summary of the method: as §1
Rattus norvegicus [5] = assay: Antihypertensive effect in spontaneous hypertensive Wistar rat model assessed as maximum decrease in systolic arterial pressure at 1.0 mg/kg, po after 60 mins; assay type: functional, Artery; summary of the method: as §2
Rattus norvegicus [6] = assay: Antihypertensive effect in spontaneous hypertensive Wistar rat model assessed as maximum decrease in diastolic arterial pressure at 1.0 mg/kg, po after 60 mins; assay type: functional, Artery; summary of the method: as §2
Rattus norvegicus [7] = assay: Antihypertensive effect in anesthetized Wistar rat; assay type: functional; summary of the method: as §1
Rattus norvegicus [8] = assay: Hypotensive effect in anesthetized Wistar rat arterial pressure model assessed as decrease in heart rate at 0.01 mg/kg administered through femoral vein; assay type: functional, organism-based; design: dose 0.01 mg/kg; summary of the method: as §1
Rattus norvegicus [9] = assay: Hypotensive effect in anesthetized Wistar rat arterial pressure model assessed as decrease in heart rate at 1.0 mg/kg administered through femoral vein; assay type: functional, organism-based; design: dose 1 mg/kg; summary of the method: as §1
Rattus norvegicus [10] = assay: Antihypertensive effect in spontaneous hypertensive Wistar rat model assessed as maximum decrease in systolic arterial pressure at 1.0 mg/kg, po after 80 mins; assay type: functional, Artery; summary of the method: as §2
Rattus norvegicus [11] = assay: Antihypertensive effect in spontaneous hypertensive Wistar rat model assessed as maximum decrease in heart rate per min at 1.0 mg/kg, po after 80 mins; assay type: functional; summary of the method: as §2
Rattus norvegicus [12] = assay: Antihypertensive effect in anesthetized Wistar rat assessed as change systolic arterial pressure at 10.0 mg/kg administered through femoral vein; assay type: functional, Artery; summary of the method: as §1
Rattus norvegicus [13] = assay: Antihypertensive effect in anesthetized Wistar rat assessed as change mean arterial pressure at 10.0 mg/kg administered through femoral vein; assay type: functional, Artery; summary of the method: as §1
Rattus norvegicus [14] = assay: Antihypertensive effect in spontaneous hypertensive Wistar rat model assessed as maximum decrease in diastolic arterial pressure at 1.0 mg/kg, po after 80 mins; assay type: functional, Artery; summary of the method: as §2
Rattus norvegicus [15] = assay: Antihypertensive effect in anesthetized Wistar rat assessed as change diastolic arterial pressure at 10.0 mg/kg administered through femoral vein; assay type: functional, Artery; summary of the method: as §1
Rattus norvegicus [16] = assay: Hypotensive effect in anesthetized Wistar rat arterial pressure model assessed as decrease in heart rate at 0.0001 mg/kg administered through femoral vein; assay type: functional, organism-based; design: dose 0.0001 mg/kg; summary of the method: as §1
Rattus norvegicus [17] = assay: Hypotensive effect in anesthetized Wistar rat arterial pressure model at 3.1 mg/kg administered through femoral vein; assay type: functional, organism-based; design: dose 3.1 mg/kg; settings: Artery; summary of the method: as §1
Rattus norvegicus [18] = assay: Hypotensive effect in anesthetized Wistar rat arterial pressure model at 10.0 mg/kg administered through femoral vein; assay type: functional, organism-based; design: dose 10 mg/kg; settings: Artery; summary of the method: as §1
Rattus norvegicus [19] = assay: Antihypertensive effect in spontaneous hypertensive Wistar rat model assessed as maximum decrease in heart rate per min at 1.0 mg/kg, po after 110 mins; assay type: functional; summary of the method: as §2
Rattus norvegicus [20] = assay: Antihypertensive effect in spontaneous hypertensive Wistar rat model assessed as maximum decrease in diastolic arterial pressure at 1.0 mg/kg, po after 100 mins; assay type: functional, Artery; summary of the method: as §2
Rattus norvegicus [21] = assay: Hypotensive effect in anesthetized Wistar rat arterial pressure model assessed as decrease in heart rate at 0.001 mg/kg administered through femoral vein; assay type: functional, organism-based; design: dose 0.001 mg/kg; summary of the method: as §1
Rattus norvegicus [22] = assay: Antihypertensive effect in spontaneous hypertensive Wistar rat model assessed as maximum decrease in systolic arterial pressure at 1.0 mg/kg, po after 100 mins; assay type: functional, Artery; summary of the method: as §2
Rattus norvegicus [23] = assay: Hypotensive effect in anesthetized Wistar rat arterial pressure model at 1.0 mg/kg administered through femoral vein; assay type: functional, organism-based; design: dose 1 mg/kg; settings: Artery; summary of the method: as §1
Rattus norvegicus [24] = assay: Antihypertensive effect in anesthetized Wistar rat assessed as reduction of systolic arterial pressure at 1 mg/kg administered through femoral vein; assay type: functional, organism-based; design: dose 1 mg/kg; settings: Artery; summary of the method: as §1
Rattus norvegicus [25] = assay: Antihypertensive effect in spontaneous hypertensive Wistar rat model assessed as maximum decrease in systolic arterial pressure at 1.0 mg/kg, po after 50 mins; assay type: functional, Artery; summary of the method: as §2
Rattus norvegicus [26] = assay: Antihypertensive effect in anesthetized Wistar rat assessed as reduction of diastolic arterial pressure at 1 mg/kg administered through femoral vein; assay type: functional, organism-based; design: dose 1 mg/kg; settings: Artery; summary of the method: as §1
Rattus norvegicus [27] = assay: Antihypertensive effect in spontaneous hypertensive Wistar rat model assessed as maximum decrease in heart rate per min at 1.0 mg/kg, po after 70 mins; assay type: functional; summary of the method: as §2
Rattus norvegicus [28] = assay: Hypotensive effect in anesthetized Wistar rat arterial pressure model at 0.001 mg/kg administered through femoral vein; assay type: functional, organism-based; design: dose 0.001 mg/kg; settings: Artery; summary of the method: as §1
Rattus norvegicus [29] = assay: Hypotensive effect in anesthetized Wistar rat arterial pressure model at 0.1 mg/kg administered through femoral vein; assay type: functional, organism-based; design: dose 0.1 mg/kg; settings: Artery; summary of the method: as §1
Rattus norvegicus [30] = assay: Antihypertensive effect in spontaneous hypertensive Wistar rat model assessed as maximum decrease in heart rate per min at 1.0 mg/kg, po after 100 mins; assay type: functional; summary of the method: as §2
Rattus norvegicus [31] = assay: Antihypertensive effect in anesthetized Wistar rat assessed as reduction of mean arterial pressure at 1 mg/kg administered through femoral vein; assay type: functional, organism-based; design: dose 1 mg/kg; settings: Artery
Summary of the method: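 Male Wistar rats (280–320 g) anesthetized with sodium pentobarbital (45 mg/kg ip), tracheotomized; right carotid artery cannulated to a pressure transducer recording systolic, diastolic and mean arterial pressure and heart rate. Compounds given IV via femoral vein as cumulative dose–effect curve (0.0001–10 mg/kg), doses every five minutes; n = 5.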

Rattus norvegicus [32] = assay: Hypotensive effect in anesthetized Wistar rat arterial pressure model at 0.01 mg/kg administered through femoral vein; assay type: functional, organism-based; design: dose 0.01 mg/kg; settings: Artery; summary of the method: as §1
Rattus norvegicus [33] = assay: Antihypertensive effect in spontaneous hypertensive Wistar rat model assessed as maximum decrease in diastolic arterial pressure at 1.0 mg/kg, po after 90 mins; assay type: functional, Artery; summary of the method: as §2
Rattus norvegicus [34] = assay: Hypotensive effect in anesthetized Wistar rat arterial pressure model at 0.0001 mg/kg administered through femoral vein; assay type: functional, organism-based; design: dose 0.0001 mg/kg; settings: Artery; summary of the method: as §1
Rattus norvegicus [35] = assay: Antihypertensive effect in spontaneous hypertensive Wistar rat model assessed as maximum decrease in systolic arterial pressure at 1.0 mg/kg, po after 90 mins; assay type: functional, Artery; summary of the method: as §2

Row | Compound | Activity (Rattus norvegicus [1]) | Activity (Rattus norvegicus [2]) | Activity (Rattus norvegicus [4]) | Activity (Rattus norvegicus [6]) [mmHg] | ED50 (Rattus norvegicus [7]) [mg/kg] | Activity (Rattus norvegicus [8]) | Activity (Rattus norvegicus [9]) | Activity (Rattus norvegicus [17]) | Activity (Rattus norvegicus [18]) | Activity (Rattus norvegicus [23]) | other results
1 | Oc1cc(O)c(CN2CCSCC2)cc1CN1CCSCC1 | Active | Active | Active | 29.2 | 0.363 | Active | Active |  |  |  | Activity (Rattus norvegicus [3]): 92.5; Activity (Rattus norvegicus [5]): 45.6 mmHg
2 | O=C(N[C@H]1CCS[C@H]2CCC[C@@H](C(=O)O)N2C1=O)[C@@H](S)Cc1ccccc1 [OMAPATRILAT] |  |  |  |  | 0.0058 |  |  |  |  |  | 
3 | CCCCc1nc(Cl)c(CO)n1Cc1ccc(-c2ccccc2-c2nnn[nH]2)cc1 [LOSARTAN] |  |  |  |  | 0.0282 |  |  |  |  |  | Activity (Rattus norvegicus [10]): 82.3 mmHg; Activity (Rattus norvegicus [11]): 38.37; Activity (Rattus norvegicus [12]): 43.62 mmHg; Activity (Rattus norvegicus [13]): 41.31 mmHg; Activity (Rattus norvegicus [14]): 66.3 mmHg; Activity (Rattus norvegicus [15]): 45.64 mmHg
4 | Oc1ccc(Cl)cc1CN1CCSCC1 |  |  |  |  | 2.21 | Active |  | Active | Active | Active | Activity (Rattus norvegicus [16]): Active; Activity (Rattus norvegicus [19]): 72.2; Activity (Rattus norvegicus [20]): 46.7 mmHg; Activity (Rattus norvegicus [21]): Active; Activity (Rattus norvegicus [22]): 73.9 mmHg
5 | C[C@H](CS)C(=O)N1CCC[C@H]1C(=O)O [CAPTOPRIL] |  |  |  |  | 0.00062 |  |  |  |  |  | Activity (Rattus norvegicus [24]): Active; Activity (Rattus norvegicus [25]): 42 mmHg; Activity (Rattus norvegicus [26]): Active; Activity (Rattus norvegicus [20]): 36.5 mmHg; Activity (Rattus norvegicus [27]): 52.04
6 | CC(C)(C)c1ccc(O)c(CN2CCSCC2)c1 | Active | Active |  | 31.8 | 1.04 | Active | Active | Active | Active | Active | Activity (Rattus norvegicus [28]): Active; Activity (Rattus norvegicus [29]): Active; Activity (Rattus norvegicus [22]): 71.5 mmHg; Activity (Rattus norvegicus [30]): 148 beats/min
7 | CC(C)(C)c1cc(CN2CCSCC2)c(O)c(CN2CCSCC2)c1 |  | Active | Active |  | 0.411 |  | Active | Active | Active | Active | Activity (Rattus norvegicus [31]): Active; Activity (Rattus norvegicus [32]): Active; Activity (Rattus norvegicus [33]): 48.2 mmHg; Activity (Rattus norvegicus [28]): Active; Activity (Rattus norvegicus [34]): Active; Activity (Rattus norvegicus [29]): Active; Activity (Rattus norvegicus [30]): 160 beats/min; Activity (Rattus norvegicus [35]): 95.8 mmHg
8 | CC(C)(c1ccc(O)c(CN2CCSCC2)c1)c1ccc(O)c(CN2CCSCC2)c1 | Active | Active | Active | 12.6 | 1.41 | Active | Active | Active | Active | Active | Activity (Rattus norvegicus [3]): 106.566; Activity (Rattus norvegicus [34]): Active; Activity (Rattus norvegicus [5]): 28.1 mmHg

Reference: ChEMBL document CHEMBL1149786, “Synthesis and antihypertensive effects of new methylthiomorpholinphenol derivatives” (2008)
